Screening results (PubChem BioAssay)
This excerpt belongs to a sample that is enriched for hits.
INS promoter act = TRM-6 insulin promoter activation | activation, % at 2 µM | TRM-6 cells, insulin promoter eGFP reporter, imaging; plate-scaled: unstimulated 0, stimulated control 100 | actives 0.81% (n = 130,000) | AID 1296;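 active means activation at 2 µM above a set limit, confirmed on inspection of the cell images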;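 further: share of cells whose green reporter signal exceeds an intensity cutoff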
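Material: Human fetal islet-derived TRM-6 cells with tamoxifen-inducible insulin promoter–eGFP reporter | Medium: Low-glucose (5.5 mM) medium with tamoxifen | Probe or stimulus: Tamoxifen inducer, 0.75 µM, in seeding medium | Schedule: Tamoxifen pre-incubation 15 h overnight, then compound exposure 48 h at 37 °C | Detection: High-content imaging of fixed cells with Hoechst nuclear stain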
* hit, by the source's call.

SMILES | INS promoter act
O=C(O)CCn1nnc(-c2cccs2)n1 | 0.0
c1ccc(-c2ccc(-c3cn4c(n3)CCC4)cc2)cc1 | 5.1
CC(C)N(C(=O)c1ccccc1-c1ccccc1)C(C)C | -3.4
Fc1ccc(-c2csc(N3CCSCC3)n2)cc1 | 109.1
CCOc1cc(S(=O)(=O)NCc2ccc3c(c2)OCO3)c(C)cc1C | 140.9*
CCCCNC(C(=O)Nc1ccc([N+](=O)[O-])cc1Br)c1ccccc1 (centres undefined) | -100.0
COC(=O)Cn1c(C)nc2c(sc3nc(C)cc(C)c32)c1=O | 5.4
CCOc1ccc(N2C(=O)CC(SCC(=O)O)C2=O)cc1 (centres undefined) | 6.7
CNC(=O)[C@@H]1C[C@H]1[C@@H](NC(=O)OCc1ccccc1)c1ccccc1 | 255.0*
O=C1CN(c2ccccc2F)C(=O)CN1c1ccccc1F | 411.8*
Cc1cc(=O)n2[nH]c(C(=O)O)nc2n1 | 76.7*
COC(=O)CCC(=O)NN1C(=O)c2ccccc2C1=O | 9.5
CC(C)CC(=O)Nc1ccccc1-c1nnn(CC(=O)N2CCOCC2)n1 | -2.8
Cc1cc(C)n(-c2nc(Nc3ccccc3)nc(-n3nc(C)cc3C)n2)n1 | -5.7
CSc1ccc(S(=O)(=O)Nc2c(C)cccc2C)cc1 | -90.9
O=S1(=O)C=C(SCc2ccc(Cl)c(Cl)c2)Nc2ccccc21 | 6.8
COc1ccccc1-c1noc(-c2ccccc2C(=O)Nc2ccccc2)n1 | -71.4
COC(=O)c1cn(-c2ccccc2)c(C)c1C(=O)OC | 591.7*
CCOC(=O)C(NC(=O)c1ccc(OC)cc1)(OCC1(CC)COC1)C(F)(F)F (centres undefined) | -6.9
CCN(CC)S(=O)(=O)c1ccc(NS(=O)(=O)c2ccc(F)cc2)cc1 | -6.7
CCC(C)(C)NC(=O)C(c1cccn1C)N(C(=O)Cn1nnc2ccccc21)c1ccc(OC)cc1 (centres undefined) | 150.0*
O=C(Oc1ccc(C(=S)N2CCOCC2)cc1)c1ccccc1 | -5.9
O=C(O)c1ccc(C(=O)Nc2cccc(NC(=O)C3CCCO3)c2)cc1 (centres undefined) | -5.7
Cc1c(NS(=O)(=O)c2ccc(Br)s2)c(=O)n(-c2ccccc2)n1C | 5.1
O=C(NC1CCCC1)C(c1ccccc1)N(Cc1ccc2c(c1)OCO2)C(=O)Cc1cccs1 (centres undefined) | 246.2
SMILES | INS promoter act
CCc1ccc(NC(=O)Cc2ccc(OC)cc2)cc1 | -3.4
CCCCC(Nc1ncnc2ccccc12)C(=O)O (centres undefined) | -3.3
O=C(NCCc1ccccn1)C1CCN(S(=O)(=O)c2ccc3ccccc3c2)CC1 | 105.6
ClCC1NCC(c2ccccc2Cl)c2c1[nH]c1ccccc21 (centres undefined) | 585.7*
COc1ccc(NC(=O)CSc2nncn2C)cc1OC | -71.4
COc1ccc(NS(=O)(=O)c2cc(C(=O)N3CCN(C(C)=O)CC3)ccc2Cl)cc1 | 6.7
COc1ccc(/C=N\NC(=O)c2cccc(Br)c2)c(OC)c1 | -7.1
CCCNC(=O)c1cnc(Sc2ncc(C(F)(F)F)cc2Cl)n1C | 9.4
CNC(=O)c1nnsc1S(=O)(=O)c1ccc(Cl)cc1 | 754.5*
CC1(C)CC(=O)C=C(NC2=CC3OC(c4ccccc4)OCC3OC2=O)C1 (centres undefined) | -7.1
O=C1C(=O)c2ccc(-c3ccccc3)cc2-c2ccccc21 | -27.3
c1ccc(Oc2cccc(OCCCCN3CCCC3)c2)cc1 | 2.6
O=C(CN1C(=O)c2cccc3cccc(c23)C1=O)N1CCOCC1 | -7.7
CC(=O)c1cc(-c2ccccc2)n(CCC(=O)NC(C)(C)C)c1C | 8.3
CCC1(C)Cc2ccccc2C(=S)N1 (centres undefined) | -8.7
CS(=O)(=O)N(CCC(=O)O)Cc1ccccc1 | -6.5
CCn1c(=O)cc(OCC(=O)NCCc2cccc(C)c2)c2ccccc21 | 129.4*
CS(=O)(=O)n1nc(-c2ccc(Cl)cc2)nc1SCc1ccccc1 | -6.7
CCOc1ccccc1Nc1nnc(SCC(=O)NC(=O)c2cccn2C)s1 | -6.5
COc1cc(/C=C2\S/C(=N/S(=O)(=O)c3ccc(C)cc3)NC2=O)c([N+](=O)[O-])cc1OC | 453.3*
COc1cccc(C(=O)Nc2cccc(C(=O)NCC(C)C)c2)c1 | 1.3
Cc1cc(C)nc(NC(=S)Nc2ccc(Br)cc2Cl)c1 | -6.7
N#C/C(=C\c1ccncc1)C(N)=O | 0.0
Nc1nc(SCc2ccccc2Cl)ns1 | 176.9
CCOc1cccc(CNc2ccc(O)cc2)c1OCc1ccc(Cl)cc1Cl | 91.4*
SMILES | INS promoter act
Cn1cnnc1SCC(=O)N(Cc1ccc2c(c1)OCO2)C1(C(=O)NC2CCCCC2)CCCC1 | 7.1
Cc1cc(NC(=O)CN2C(=O)NC3(CCC(C)CC3)C2=O)no1 (centres undefined) | 0.0
COc1ccc(Nc2nnc(-c3ccc(N4CCOCC4)c([N+](=O)[O-])c3)c3ccccc23)cc1 | -6.7
Cc1cc(C)c2nc(SCC(=O)Nc3ccccc3N3CCOCC3)c(C#N)cc2c1 | 328.6
O=C1S/C(=C/c2ccc(N3CCOCC3)o2)C(=O)N1Cc1ccc(F)cc1 | 5.7
Cc1ccc2cc(CN(Cc3ccco3)C(=S)NCC3CCCO3)c(=O)[nH]c2c1C (centres undefined) | -8.3
O=c1c2ccccc2nc(-c2ccco2)n1Cc1ccccc1 | 0.0
O=P(OCC1CC1)(c1ccccc1)c1ccccc1 | 3.7
CCC(=O)Nc1nc2nc(C)cc(=O)n2[nH]1 | -4.2
CCCOc1ccc(CN(CCC#N)C(=S)NC(=O)c2ccccc2)cc1 | 3.7
CSc1nc(N)nc(SC2C=CCCC2)c1C#N (centres undefined) | 311.1
COc1ccc(C2CC(=O)N(CCCN(C)CCc3ccc(OC)c(OC)c3)C2)cc1 (centres undefined) | -7.1
COc1ccc(CC(=O)Nc2c3c(nn2-c2ccccc2C)CS(=O)C3)cc1 (centres undefined) | 456.3*
C=C(C)c1cccc(C(C)(C)NC(=O)N(C)C2CCN(C)CC2)c1 | 260.0*
COc1cccc(-n2c(SCC(N)=O)nnc2-c2ccncc2)c1 | -90.9
CC1Cc2ccccc2N1C(=S)NC(=O)C1(C)CC1(Cl)Cl (centres undefined) | -9.1
CC1CN(CCOc2ccc([N+](=O)[O-])cc2)CC(C)O1 (centres undefined) | -5.3
COc1ccc(/C=N/Nc2cn[nH]c(=O)c2Cl)cc1 | 0.0
Cc1ccc(OCC(=O)Nc2ccc(N3CCCC3)cc2)cc1C | 162.9*
Nc1nnc(Sc2ncccc2[N+](=O)[O-])s1 | -7.1
Cc1ccc(Oc2ncccc2COC(=O)Nc2ccccc2C)cc1 | 369.2*
CCCN1C=CC(=C/C=C(\C#N)C(=O)OCC)C=C1 | 141.0*
O=S(=O)(c1ccccc1)N1CCN(c2nc3ccccc3s2)CC1 | 3.4
Cc1ccc(NC(=O)CCC(=O)OCC(=O)c2ccc(-c3ccccc3)cc2)cc1 | -24.2
CN(CC(=O)NC1CCCCCCC1)S(=O)(=O)c1cnc[nH]1 | -7.1
Cc1ccc(CCCOC(=O)CN2CCCCC2)cc1 | 0.0
CCOc1cc(C(=O)N(C)Cc2cc3cc(OC)ccc3[nH]c2=O)cc(OCC)c1OCC | 3.7
O=C(Cc1ccc(Cl)cc1Cl)OCC(=O)N1CCN(C(=O)c2ccco2)CC1 | -4.8
Cc1ccc(NCC(=O)N/N=C/c2cccc(Oc3ccccc3)c2)cc1 | -6.7
